For one experiment, the system named is HCT-116. Briefly: Antitumour activity against human HCT-116 cells assessed as cell growth inhibition at 0.1 to 75 uM incubated for 72 hrs by MTT assay. To be noted: dose 0.1-75 µM. The experiment is classed as functional, cell-based. In a few lines:
(§1)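 MTT viability assay. Cells were plated at line-specific densities and left to attach 24 h, then exposed 72 h at 37 °C to 0.1–75 μM, eight replicates per concentration, with 0.2% DMSO controls. MTT was added for 3 h at 37 °C, formazan dissolved in DMSO and read at 570 nm. IC50 came from nonlinear regression; mean ± ES of 4/5 independent experiments.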
(Tetrazolium assays rely on reduction of a dye to a coloured formazan, in cell work by metabolically active cells.)

The subject of experiment [1] is DU-145. Put plainly: Antitumor activity against human DU-145 cells assessed as cell growth inhibition at 0.1 to 75 uM incubated for 72 hrs by MTT assay. The experiment is classed as functional, cell-based. Conditions: dose 0.1-75 µM. The method, boiled down: as §1
Another experiment deals with MDA-MB-231. Briefly: Antitumour activity against human MDA-MB-231 cells assessed as cell growth inhibition at 0.1 to 75 uM incubated for 72 hrs by MTT assay. The experiment is classed as functional, cell-based. To be noted: dose 0.1-75 µM. In a few lines: as §1
For experiment [2], the system named is PC-3. Briefly: Antitumor activity against human PC-3 cells assessed as cell growth inhibition at 0.1 to 75 uM incubated for 72 hrs by MTT assay. The experiment is classed as functional, cell-based. Conditions: dose 0.1-75 µM. The method, boiled down: as §1
The nature of experiment [3]: Induction of NO production aqueous solution assessed as nitrite level at 80 uM measured after 1 hr of white light irradiation by griess reagent based assay. Format: functional. The method, boiled down: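 Griess assay. Aqueous compound at 160 μM was mixed 1:1 with Griess reagent, giving 80 μM, in a quartz cuvette. The mix was irradiated with a 300 W tungsten lamp at 40 cm for 15 min, 1 h or 2 h. Absorbance was read at 540 nm and nitrite quantified against a NaNO2 standard curve (5–50 μM).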
Background: Griess reagent forms a coloured azo dye with nitrite.

In experiment [4] the test system is Pseudomonas aeruginosa PAO1. Put plainly: Binding affinity to Pseudomonas aeruginosa PA01 cell wall at 10 uM incubated for 1 hr in dark. The method, boiled down: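 Indirect cell-binding assay. Pelleted overnight PAO1 cells were resuspended and diluted 10-fold in PBS, then given compound at 10 μM for 1 h at 37 °C in the dark. After centrifugation, the supernatant visible spectrum (380–700 nm) was compared with the spectrum of each compound alone; a drop in absorbance indicates binding.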

Experiment [5] deals with Pseudomonas aeruginosa. Briefly: Antimicrobial activity against Pseudomonas aeruginosa PA01 assessed as inhibition of microbial growth measured after 24 hrs by broth dilution method. Format: functional. Conditions: PAO1. In a few lines:
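Broth dilution MIC against P. aeruginosa PAO1. Overnight LB cultures (37 °C, 200 rpm) diluted 100-fold to 10^7 CFU/mL. Two-fold dilution series from 200 to 0.1 μg/mL, 24 h at 37 °C. MIC taken as the lowest concentration with no detectable turbidity. Run at least three times.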
For orientation: Dilution methods test growth across graded concentrations, often in twofold steps.

In experiment [6] the test system is DU-145. Briefly: […] against human DU-145 cells assessed as reduction in cell viability by measuring difference in IC50 pretreated for 24 hrs followed by white light irradiation for 1 hr further incubated for 48 hrs in drug free medium by MTT assay. The experiment is classed as functional, cell-based. The method, boiled down: (§2)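 Prostate cells were treated for 24 h, irradiated 1 h with white or blue light (dark-kept comparison), then incubated 48 h in drug-free medium.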

The test system of experiment [7] is PC-3. Briefly: […] against human PC-3 cells assessed as reduction in cell viability by measuring difference in IC50 pretreated for 24 hrs followed by white light irradiation for 1 hr further incubated for 48 hrs in drug free medium by MTT assay. Format: functional, cell-based. The method, boiled down:
as §2

Experiment [8] concerns DU-145. Briefly: […] against human DU-145 cells assessed as reduction in cell viability by measuring difference in IC50 pretreated for 24 hrs followed by blue light irradiation for 1 hr further incubated for 48 hrs in drug free medium by MTT assay. The experiment is classed as functional, cell-based. In a few lines: as §2
For experiment [9], the system named is Pseudomonas aeruginosa. Put plainly: Photodynamic antimicrobial activity against Pseudomonas aeruginosa PA01 assessed as bacterial eradication at 10 uM incubated for 10 min in dark followed by irradiation with 20J/cm2 light by viability count technique. The experiment is classed as functional, organism-based. To be noted: PAO1. In a few lines:
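Photoinactivation assay. Overnight cultures were diluted in 10 mM phosphate buffer, pH 7.4, to ~10^6 CFU/mL. Compound was added at 10 μM and held 10 min in the dark, then irradiated at 410 ± 10 nm (20 J/cm2); dark controls were not irradiated. Survivors were counted on LB agar after overnight 37 °C incubation and reported as CFU/mL; at least three independent experiments.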

For experiment [10], the system named is PC-3. Briefly: […] against human PC-3 cells assessed as reduction in cell viability by measuring difference in IC50 pretreated for 24 hrs followed by blue light irradiation for 1 hr further incubated for 48 hrs in drug free medium by MTT assay. The experiment is classed as functional, cell-based. In a few lines: as §2
Experiment [11] deals with PC-3. Briefly: Antitumor activity against human PC-3 cells assessed as cell growth inhibition incubated for 72 hrs by MTT assay. Conditions: PC-3, 72 h. Format: functional, cell-based. The method, boiled down: as §1

pIC50: −log10 of the molar value. Activity calls are given as the source filed them. The calls are words filed in the database; no cut-off is given here.

Usually MIC stands for the least concentration at which growth counts as inhibited. A word on the pIC50: it is the negative decadic logarithm of the IC50, by convention in mol/L.

Consider `O=C(O)c1cn(C2CC2)c2cc(N3CCN(c4ccc([N+](=O)[O-])c(C(F)(F)F)c4)CC3)c(F)cc2c1=O`, for which the result (in the experiment on HCT-116; in the experiment with DU-145 [1]; in the experiment with MDA-MB-231; in the experiment on PC-3 [2]; in [4]) was Active. Besides, in [3], the Activity came out at 0.6 µM. For the same compound, the MIC with Pseudomonas aeruginosa [5] turned out to be 25 µg/mL.
As for `COC(=O)c1cn(C2CC2)c2cc(N3CCN(c4ccc([N+](=O)[O-])c(C(F)(F)F)c4)CC3)c(F)cc2c1=O`, the result (in the experiment on HCT-116; in the experiment with DU-145 [1]; with MDA-MB-231; in the experiment on PC-3 [2]; in experiment [4]) was Active. Besides, the MIC in the experiment with Pseudomonas aeruginosa [5] is 25 µg/mL.
For the compound `O=C(O)c1cn(C2CC2)c2cc(N3CCN(CCNc4ccc([N+](=O)[O-])c(C(F)(F)F)c4)CC3)c(F)cc2c1=O`, the result (in the experiment on HCT-116; in the experiment with DU-145 [1]; with MDA-MB-231; in the experiment with PC-3 [2]; in [4]) was Active. Further, the Activity in experiment [3] came to 0.5 µM. For the same compound, the MIC with Pseudomonas aeruginosa [5] is 25 µg/mL.
Consider `CCn1cc(C(=O)O)c(=O)c2cc(F)c(N3CCN(CCCNc4ccc([N+](=O)[O-])c(C(F)(F)F)c4)CC3)cc21`, for which the Activity in experiment [3] is 1.8 µM. Further, the outcome in [4] was Active. The MIC with Pseudomonas aeruginosa [5] came out at 25 µg/mL.
Take `CCn1cc(C(=O)O)c(=O)c2cc(F)c(N3CCN(CCNc4ccc([N+](=O)[O-])c(C(F)(F)F)c4)CC3)cc21`: the result with DU-145 [6], in the experiment with PC-3 [7], in the experiment on DU-145 [8], in the experiment on Pseudomonas aeruginosa [9] and in the experiment with PC-3 [10] was inactive. In addition, the Activity in experiment [3] is 0.2 µM. Further, in [4], the outcome was Active. Further, in the experiment on Pseudomonas aeruginosa [5], the MIC is 25 µg/mL.
With `COC(=O)c1cn(C2CC2)c2cc(N3CCN(CCNc4ccc([N+](=O)[O-])c(C(F)(F)F)c4)CC3)c(F)cc2c1=O`, the outcome (in the experiment on HCT-116; with DU-145 [1]; in the experiment with MDA-MB-231; in the experiment on PC-3 [2]; in experiment [4]) was Active. Also, the MIC in the experiment with Pseudomonas aeruginosa [5] amounted to 25 µg/mL.
With `COC(=O)c1cn(C2CC2)c2cc(N3CCN(CCCNc4ccc([N+](=O)[O-])c(C(F)(F)F)c4)CC3)c(F)cc2c1=O`, the outcome (in the experiment on HCT-116; in the experiment with DU-145 [1]; in the experiment on MDA-MB-231; in the experiment with PC-3 [2]; in experiment [4]) was Active. In the experiment on Pseudomonas aeruginosa [5], the MIC is 25 µg/mL.
Regarding `CCn1cc(C(=O)O)c(=O)c2cc(F)c(N3CCN(c4ccc([N+](=O)[O-])c(C(F)(F)F)c4)CC3)cc21`, in experiment [3], the Activity is 3.1 µM. Moreover, in experiment [4], the outcome was Active. Further, the MIC in the experiment with Pseudomonas aeruginosa [5] is 25 µg/mL.
On to `O=C(O)c1cn(C2CC2)c2cc(N3CCN(CCCNc4ccc([N+](=O)[O-])c(C(F)(F)F)c4)CC3)c(F)cc2c1=O`, for which the outcome (in the experiment on HCT-116; in the experiment with DU-145 [1]; in the experiment with MDA-MB-231; with PC-3 [2]; in experiment [4]) was Active. The outcome with DU-145 [6], in the experiment on PC-3 [7], in the experiment on DU-145 [8] and in the experiment with PC-3 [10] was inactive. For the same compound, the pIC50 in the experiment with PC-3 [11] was over 5.52. The Activity in experiment [3] turned out to be 6.2 µM. For the same compound, the MIC in the experiment on Pseudomonas aeruginosa [5] stood at 25 µg/mL.
As for `CCn1cc(C(=O)OC)c(=O)c2cc(F)c(N3CCN(c4ccc([N+](=O)[O-])c(C(F)(F)F)c4)CC3)cc21`, the result in experiment [4] was Active. The MIC with Pseudomonas aeruginosa [5] is 25 µg/mL.
On the same counts, the results for `CCn1cc(C(=O)OC)c(=O)c2cc(F)c(N3CCN(CCCNc4ccc([N+](=O)[O-])c(C(F)(F)F)c4)CC3)cc21` are “Active” and 25 µg/mL.
On the same counts, the results for `CCn1cc(C(=O)OC)c(=O)c2cc(F)c(N3CCN(CCNc4ccc([N+](=O)[O-])c(C(F)(F)F)c4)CC3)cc21` are “Active” and 25 µg/mL.

Values taken from ChEMBL document CHEMBL5055634 (J Med Chem, 2021).
